Target: T1, OR10S1 (Homo sapiens) (UniProt Q8NGN2)
T1 sequence (whole entry): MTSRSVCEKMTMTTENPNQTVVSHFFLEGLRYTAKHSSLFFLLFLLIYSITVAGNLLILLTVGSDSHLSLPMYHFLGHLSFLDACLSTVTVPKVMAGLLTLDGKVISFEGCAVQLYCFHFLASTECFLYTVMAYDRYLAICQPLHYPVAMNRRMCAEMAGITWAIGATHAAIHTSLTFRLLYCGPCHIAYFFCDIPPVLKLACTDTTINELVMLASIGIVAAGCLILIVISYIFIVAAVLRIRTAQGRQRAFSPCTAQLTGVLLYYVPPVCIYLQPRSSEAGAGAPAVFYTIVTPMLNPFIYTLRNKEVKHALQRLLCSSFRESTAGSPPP
Details: stereoisomer not certain
Outline: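 Transient luciferase assays in mammalian cell lines were common, though methods varied by source. The values come from published papers and their supplementary material, with extra details from the original authors when needed. Responsive refers to a measured signal the original authors judged statistically different from baseline, and non-responsive (inactive) to the remainder.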

Structure (SMILES)	odorant receptor agonist call;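 note: active if original authors judged signal statistically different from baseline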
CCCCC(=O)C(C)=O	inactive
CCCO	inactive
CCCCCCCCCCCCCC(=O)OC	inactive
CCCCCCCCCCCCO	active
CCC(C)CO (stereo unspecified)	inactive
C=C(C)C1CC=C(C)CC1 (stereo unspecified)	inactive
CCCCCCCC(=O)OCC	inactive
CC(=O)O	inactive
CCCCCCCCCCCC(=O)O	inactive
Cc1cnc(C)cn1	inactive
CCCCCCCCCC(=O)OCC	inactive
CCCCCCCCCCCCCC(=O)O	inactive
Cc1ccc(C(C)C)cc1	inactive
C=C1CCC2CC1C2(C)C (stereo unspecified)	inactive
CCCCCCCCCCCCCCCCCC(=O)OCC	inactive
CC(C)=CCCC(C)=CCCC(C)=CCO	inactive
CC(C=O)Cc1ccc(C(C)(C)C)cc1 (stereo unspecified)	active
CCCCCCCCCCCC(=O)OCC	inactive
CCCCCCCCCCCCCCCC(=O)[O-].[H+]	inactive
CCCCCCCCCCCCCC(=O)OCC	inactive
CCCCCCCCCCCCCCCC(=O)OCC	inactive
CC1=CCC2CC1C2(C)C (stereo unspecified)	inactive
CCC(=O)O	inactive
COc1ccc2[nH]cc(CCNC(C)=O)c2c1	inactive
CCCCCCCCCCCCCCCCCC(=O)OC	inactive
CCCCCCCCCCCCCCCC(=O)OC	inactive

— the M2OR odorant receptor database
